Results taken from ChEMBL document CHEMBL4359893, “Synthesis, structure-activity relationship and trypanocidal activity of pyrazole-imidazoline and new pyrazole-tetrahydropyrimidine hybrids as promising chemotherapeutic agents for Chagas disease” (Eur J Med Chem, 2019).

How the values were obtained:
[1] = Selectivity index, ratio of CC50 for African green monkey Vero cells to IC50 for Trypanosoma cruzi Y strain bloodstream trypomastigotes isolated from infected Swiss webster mouse cardiac cells; format: toxicity; conditions: read-out: Ratio CC50/IC50
[2] = Selectivity index, ratio of CC50 for African green monkey Vero cells to IC50 for luciferase expressing Trypanosoma cruzi Dm28c trypomastigotes isolated from infected Vero cells; format: toxicity; conditions: read-out: Ratio CC50/IC50
Trypanosoma cruzi [3] = experiment: Trypanocidal activity against Trypanosoma cruzi Y strain bloodstream trypomastigotes isolated from infected Swiss webster mouse cardiac cells assessed as reduction in parasite viability after 24 hrs by Celltiter-Glo assay; format: functional, organism-based
Method in brief: (§1)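 Trypomastigotes at 1 × 10⁶ parasites/well treated 24 h at 37 °C with 0.41–100 µM compound. Y strain viability read by ATP luminescence (CellTiter-Glo); Dm28c-Luc viability read by luciferase activity. IC50/IC90 by linear regression. Benznidazole positive and DMSO ≤1% negative controls.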

Trypanosoma cruzi [4] = experiment: Trypanocidal activity against luciferase expressing Trypanosoma cruzi Dm28c trypomastigotes isolated from infected Vero cells assessed as reduction in parasite viability after 24 hrs by luciferase-luminescence assay; format: functional, organism-based; method in brief: as §1
Trypanosoma cruzi [5] = experiment: Trypanocidal activity against intracellular amastigote stage of luciferase expressing Trypanosoma cruzi Dm28c infected in Vero cells assessed as reduction in parasite viability after 72 hrs in presence of luciferin by luciferase luminescence analysis
[6] = Cytotoxicity against African green monkey Vero cells assessed as reduction in cell viability by measuring ATP level after 72 hrs by Celltiter-Glo assay; format: cell-based; conditions: chlorocebus sabaeus
Method in brief: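 Vero cells seeded at 1.5 × 10⁴ cells/well, exposed 24 h later to 1.95–500 µM compound for 72 h at 37 °C. Viability read as ATP luminescence (CellTiter-Glo). DMSO ≤1% as control. CC50 from linear regression; at least three independent assays in duplicate.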

[7] = Selectivity index, ratio of CC50 for African green monkey Vero cells to IC50 for intracellular amastigote stage of luciferase expressing Trypanosoma cruzi Dm28c infected in Vero cells; format: toxicity, cell-based; conditions: read-out: Ratio CC50/IC50
[8] = Selectivity index, ratio of CC50 for mouse cardiomyocyte infected with intracellular amastigote stage of Trypanosoma cruzi Y strain to IC50 for amastigote stage of Trypanosoma cruzi Y strain; format: toxicity, cell-based; conditions: read-out: Ratio CC50/IC50
Trypanosoma cruzi [9] = experiment: Trypanocidal activity against intracellular amastigote stage of Trypanosoma cruzi Y strain infected in Swiss webster cardiac cells assessed as reduction in parasite viability
[10] = Cytotoxicity against mouse cardiomyocytes infected with intracellular amastigote stage of Trypanosoma cruzi Y strain assessed as reduction in cardiomyocyte viability after 72 hrs by Celltiter-Glo assay; format: cell-based, Cardiac Muscle Cell
Method in brief: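 Primary heart muscle cells from 18-day mouse fetuses, dissociated with trypsin/collagenase II, grown in DMEM with 7% FBS, 2% chicken embryo extract, 1 mM L-glutamine, antibiotics, 37 °C, 5% CO₂. Plated at 5 × 10⁴ cells/well and treated 72 h. Viability read by ATP luminescence. CC50 from linear regression; DMSO ≤1% control; at least three independent assays in duplicate.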

Cruzipain [11] = target: T1, Cruzipain (Trypanosoma cruzi, UniProt P25779); experiment: Irreversible inhibition of Trypanosoma cruzi cruzipain
Cruzipain [12] = target: T1, Cruzipain; experiment: Inhibition of Trypanosoma cruzi cruzipain assessed as reduction in enzymatic activity using Z-FR-AMC fluorogenic peptide substrate incubated for 45 mins by spectrophotometry analysis
Method in brief: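 Soluble trypomastigote protein extract (lysis in Tris pH 8.0/NaCl/glycerol/Triton X-100, 25,000 g supernatant) used as enzyme source. Incubated with 30 µM Z-FR-AMC in 10 mM sodium acetate pH 5.0 with 1 mM DTT, co-incubated with inhibitor concentrations, 45 min at 37 °C. AMC release read by fluorescence. Substrate self-degradation and DMSO ≤1% controls.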

Trypanosoma cruzi [13] = experiment: Potency index, ratio of compound IC90 to benznidazole IC90 for Trypanocidal activity against intracellular amastigote stage of luciferase expressing Trypanosoma cruzi Dm28c infected in Vero cells; format: functional
[14] = target: Cruzipain (Trypanosoma cruzi) (UniProt P25779); experiment: Potency index, ratio of compound IC50 to E-64 IC50 for inhibition of Trypanosoma cruzi cruzipain
Chain of Cruzipain (Trypanosoma cruzi) (P25779 123-467 limits assumed): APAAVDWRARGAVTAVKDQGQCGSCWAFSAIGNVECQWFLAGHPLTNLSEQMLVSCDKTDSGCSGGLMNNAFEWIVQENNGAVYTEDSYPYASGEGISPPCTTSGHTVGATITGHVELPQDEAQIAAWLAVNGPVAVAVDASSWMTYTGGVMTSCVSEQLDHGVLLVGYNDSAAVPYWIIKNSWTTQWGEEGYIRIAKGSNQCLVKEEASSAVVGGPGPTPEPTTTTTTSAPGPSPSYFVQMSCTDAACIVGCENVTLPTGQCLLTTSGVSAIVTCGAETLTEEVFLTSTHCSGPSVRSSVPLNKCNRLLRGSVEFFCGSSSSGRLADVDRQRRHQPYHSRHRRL

T1 sequence (P25779 whole entry): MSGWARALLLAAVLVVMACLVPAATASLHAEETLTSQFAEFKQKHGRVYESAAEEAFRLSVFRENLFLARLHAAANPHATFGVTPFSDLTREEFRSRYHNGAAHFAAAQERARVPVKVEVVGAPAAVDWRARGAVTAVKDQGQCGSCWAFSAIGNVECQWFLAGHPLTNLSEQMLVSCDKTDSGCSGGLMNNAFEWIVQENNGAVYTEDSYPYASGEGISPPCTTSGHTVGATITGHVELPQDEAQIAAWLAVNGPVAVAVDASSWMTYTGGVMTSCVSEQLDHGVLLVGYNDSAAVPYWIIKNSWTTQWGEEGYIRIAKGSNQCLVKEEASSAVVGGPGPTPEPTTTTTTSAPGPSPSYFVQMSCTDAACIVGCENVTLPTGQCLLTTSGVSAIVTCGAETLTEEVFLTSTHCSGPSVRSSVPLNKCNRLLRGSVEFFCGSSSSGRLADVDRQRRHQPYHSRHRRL

IC50 (Cruzipain [11]) [µM]	IC50 (Cruzipain [12]) [µM]	Ratio IC50 [14]	SMILES	selectivity ratio [1]	selectivity ratio [2]	IC50 (Trypanosoma cruzi [3]) [µM]	IC90 (Trypanosoma cruzi [3]) [µM]	IC50 (Trypanosoma cruzi [4]) [µM]	IC90 (Trypanosoma cruzi [4]) [µM]	IC50 (Trypanosoma cruzi [5]) [µM]	IC90 (Trypanosoma cruzi [5]) [µM]	CC50 at 72 h [6] [µM]	selectivity ratio [7]	selectivity ratio [8]	IC50 (Trypanosoma cruzi [9]) [µM]	CC50 at 72 h [10] [µM]	Ratio (Trypanosoma cruzi [13])
–	–	–	Nc1c(C2=NCCN2)cnn1-c1cccc(Cl)c1	> 15.9	9.4	31.3	> 100	53.3	81.1	20.6	55	> 500	> 24.3	–	–	–	–
–	–	–	Nc1c(C2=NCCCN2)cnn1-c1ccc(Cl)cc1	–	–	> 100	> 100	> 100	> 100	> 100	> 100	> 500	–	–	–	–	–
–	–	–	COc1ccc(-n2ncc(C3=NCCCN3)c2N)cc1	–	–	> 100	> 100	> 100	> 100	> 100	> 100	> 500	–	–	–	–	–
–	–	–	O=C(Cn1ccnc1[N+](=O)[O-])NCc1ccccc1 [BENZNIDAZOLE]	> 21.4	> 26.3	23.3	> 100	19.1	94.1	1.9	6.9	> 500	> 263	> 555	0.9	> 500	–
–	–	–	Nc1c(C2=NCCCN2)cnn1-c1ccc(Cl)c(Cl)c1	–	–	> 100	> 100	> 100	> 100	> 100	> 100	> 500	–	–	–	–	–
–	–	–	Nc1c(C2=NCCCN2)cnn1-c1cccc(Cl)c1	–	–	> 100	> 100	> 100	> 100	> 100	> 100	> 500	–	–	–	–	–
3	–	–	CC(C)C[C@H](NC(=O)[C@@H]1O[C@H]1C(=O)O)C(=O)NCCCCN=C(N)N	–	–	–	–	–	–	–	–	–	–	–	–	–	–
–	–	–	Nc1c(C2=NCCCN2)cnn1-c1cccc(Br)c1	–	–	> 100	> 100	> 100	> 100	> 100	> 100	> 500	–	–	–	–	–
–	24	8	Nc1c(C2=NCCN2)cnn1-c1cc(Cl)cc(Cl)c1	8.3	27.1	30.9	> 100	9.5	28.9	16.5	29.9	257	15.6	30.3	12.5	379	4.4
–	–	–	Nc1c(C2=NCCN2)cnn1-c1ccccc1	–	–	> 100	> 100	> 100	> 100	84.2	> 100	> 500	> 5.9	–	–	–	–
–	–	–	Nc1c(C2=NCCN2)cnn1-c1ccc(Cl)cc1	> 5.9	> 6.3	84.2	> 100	78.9	> 100	> 100	> 100	> 500	–	–	–	–	–
–	–	–	COc1ccc(-n2ncc(C3=NCCN3)c2N)cc1	–	–	> 100	> 100	> 100	> 100	63.4	> 100	> 500	> 7.9	–	–	–	–
–	–	–	Nc1c(C2=NCCCN2)cnn1-c1cc(Cl)cc(Cl)c1	–	–	> 100	> 100	> 100	> 100	> 100	> 100	> 500	–	–	–	–	–
–	–	–	Nc1c(C2=NCCN2)cnn1-c1ccc(Br)cc1	> 9.5	–	52.3	> 100	> 100	> 100	84.2	> 100	> 500	> 5.9	–	–	–	–
–	180	60	Nc1c(C2=NCCN2)cnn1-c1ccc(Cl)c(Cl)c1	8.6	23.3	28.3	> 100	10.5	29	13.6	30.5	244	17.9	32.4	12.7	412	4.4
–	–	–	Nc1c(C2=NCCCN2)cnn1-c1ccccc1	–	–	> 100	> 100	> 100	> 100	> 100	> 100	> 500	–	–	–	–	–
–	–	–	Nc1c(C2=NCCCN2)cnn1-c1ccc(Br)cc1	–	–	> 100	> 100	> 100	> 100	> 100	> 100	> 500	–	–	–	–	–
–	–	–	Nc1c(C2=NCCN2)cnn1-c1cccc(Br)c1	12.7	–	27.7	> 100	> 100	> 100	67.4	> 100	352	5.2	–	–	–	–
–	–	–	Nc1c(C2=NCCN2)cnn1-c1ccc(F)cc1	–	–	> 100	> 100	> 100	> 100	> 100	> 100	> 500	–	–	–	–	–
–	–	–	Nc1c(C2=NCCCN2)cnn1-c1ccc(F)cc1	–	–	> 100	> 100	> 100	> 100	> 100	> 100	> 500	–	–	–	–	–
